Values joined by “and” are separate entries in the source; they are usually repeats but may differ in a detail not shown here. Identical values can stand only once.

Data set [1] is filed under the species Mus musculus. Kind of data set: Audiogenic seizures after concomitant treatment with Flumazenil (8.24 uM) in DBA / 2 mice clonic phase. The format is functional.
The test system of data set [2] is Mus musculus. Kind of data set: Anticonvulsant activity against the clonic seizures induced by icv injection of AMPA in DBA / 2 mice at a dose range of 10-66 uM/kg. The note with it: central. The format is functional.
Data set [3] has as its system Mus musculus. Kind of data set: Anticonvulsant activity against tonic phase of the audiogenic seizures in DBA / 2 mice 30 min after ip administration at a dose range 10-66 uM/kg. Format: functional. The note with it: 0.5 h. In a few lines:
(§1)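 Groups of 10 DBA/2 mice of either sex; drug ip (0.1 mL/10 g) as fresh solution in 50% DMSO/50% saline, 30 min before auditory stimulation (12-16 kHz, 109 dB, 60 s or until tonic extension) under perspex dome after 60 s habituation. Latency and incidence of wild running, clonic and tonic phases scored; ED50 (95% confidence limits) by Litchfield-Wilcoxon.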

The species entered for data set [4] is Mus musculus. Kind of data set: Audiogenic seizures after concomitant treatment with Flumazenil (24.72 uM) in DBA / 2 mice clonic phase. The format is functional.
The species named for data set [5] is Mus musculus. The experiment in a line: Audiogenic seizures after concomitant treatment with Flumazenil (24.72 uM) in DBA / 2 mice tonic phase. Format: functional.
Data set [6] can be described thus: Relative lipophilicity of compound. The note with it: reversed-phase TLC, acetone/water 2:1. Format: physicochemical. The method, boiled down:
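Reversed-phase TLC type lipophilicity: plates dried 105 °C 1 h, mobile phase acetone:water 2:1, 1 µL of 3 mg/mL CHCl3 solution spotted; five runs with varied positions, mean Rf converted as Rm = log[(1/Rf) - 1].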

The test system of data set [7] is Mus musculus. Kind of data set: Anticonvulsant activity against clonic phase of the audiogenic seizures in DBA / 2 mice 30 min after ip administration at a dose range 10-66 uM/kg. The format is functional. The note with it: 0.5 h. In a few lines:
as §1

For data set [8], the system named is Mus musculus. Kind of data set: Anticonvulsant activity against the tonic seizures induced by icv injection of AMPA in DBA / 2 mice at a dose range of 10-66 uM/kg. The conditions noted are these: central. Format: functional.
Data set [9] in a line: Therapeutic index it is the ratio between TD50 and ED50 (from the clonic phase of the audiogenic seizures). The conditions noted are these: read-out: TI. In a few lines:
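Therapeutic index computed as rotarod TD50 divided by ED50 for the clonic phase of audiogenic seizures in DBA/2 mice.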

Data set [10] is described as follows: Motor toxicity in 50% of mice on locomotion assessed by Rotarod test following 30 min ip administration. Format: organism-based. The conditions noted are these: mouse, in vivo. In a few lines: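 Male Swiss mice (20-26 g, 48-54 days), groups of 10, trained on rotarod (3 cm, 8 rpm); tested 30 min after ip dosing. Impairment = failure to stay on for 2 min; TD50 (95% confidence limits) by Litchfield-Wilcoxon.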
(In the rotarod test animals must keep their balance on a rotating rod.)

The species entered for data set [11] is Mus musculus. Kind of data set: Audiogenic seizures after concomitant treatment with Flumazenil (8.24 uM) in DBA / 2 mice tonic phase. The format is functional.
Data set [12] deals with Mus musculus. The experiment in a line: Pentylenetetrazole-induced seizures in Swiss mice after 45 min pretreatment at a dose range 10-150 uM/kg. The format is functional.
Data set [13] has as its system Mus musculus. Kind of data set: Anticonvulsant activity against the tonic seizures induced by icv injection of AMPA in DBA / 2 mice at a dose range of 10-100 uM/kg. The format is functional. The note with it: central.
Data set [14] deals with Mus musculus. Kind of data set: Anticonvulsant activity against clonic phase of the audiogenic seizures in DBA / 2 mice 30 min after ip administration at a dose range 3.3-100 uM/kg. The format is functional. The note with it: 0.5 h. The method, boiled down: as §1
The subject of data set [15] is Mus musculus. The experiment in a line: Audiogenic seizures after pretreatment with Aniracetam in DBA / 2 mice clonic phase at a dose range of 10-200 uM/kg. Format: functional. In a few lines:
(§2)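 DBA/2 mice pretreated with aniracetam 50 nmol icv 60 min before auditory testing, with ip 2,3-benzodiazepine; audiogenic clonic and tonic phases scored; ED50 by Litchfield-Wilcoxon.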

Data set [16] deals with Mus musculus. The experiment in a line: Anticonvulsant activity against tonic phase of the audiogenic seizures in DBA / 2 mice 30 min after ip administration at a dose range 3.3-100 uM/kg. Format: functional. The conditions noted are these: 0.5 h. The method, boiled down: as §1
In data set [17] the test system is Mus musculus. The experiment in a line: Audiogenic seizures after pretreatment with Aniracetam in DBA / 2 mice tonic phase at a dose range of 10-200 uM/kg. Format: functional. In a few lines:
as §2

Data set [18] has as its system Mus musculus. The experiment in a line: Anticonvulsant activity against the clonic seizures induced by icv injection of AMPA in DBA / 2 mice at a dose range of 10-100 uM/kg. Format: functional. The note with it: central.
In data set [19] the test system is Mus musculus. Kind of data set: Anticonvulsant activity against the maximal electroshock in Swiss mice after 45 minutes pretreatment at a dose range 10-150 uM/kg. Format: functional. In a few lines: (§3)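 Swiss mice dosed ip in 50% DMSO/50% saline 45 min before ear-clip electroshock (50 mA, 20 ms pulses, 35 Hz, 400 ms). Protection = abolition of tonic hindlimb extension. Usually 4-5 doses with 8-10 mice each; ED50 (95% confidence limits) by Litchfield-Wilcoxon.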
Background: The maximal electroshock test induces tonic seizures with an electrical stimulus.

Data set [20] deals with Mus musculus. Kind of data set: Anticonvulsant activity against tonic phase of the audiogenic seizures in DBA / 2 mice 30 min after ip administration at a dose range 3.3-66 uM/kg. The format is functional. The note with it: 0.5 h. In a few lines:
(§4)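 Groups of 10 DBA/2 mice of either sex, dosed ip (0.1 mL/10 g) with fresh solution in 50% DMSO/50% saline; 30 min later exposed under a perspex dome (after 60 s habituation) to 12-16 kHz, 109 dB sound for 60 s or until tonic extension. Scored for latency and incidence of wild running, clonus, tonus; ED50 (95% limits) by Litchfield-Wilcoxon.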

Data set [21] has as its system Mus musculus. Kind of data set: Anticonvulsant activity against the maximal electroshock in Swiss mice after 45 minutes pretreatment at a dose range 10-100 uM/kg. The format is functional. The method, boiled down: as §3
Data set [22] concerns Mus musculus. Kind of data set: Anticonvulsant activity against clonic phase of the audiogenic seizures in DBA / 2 mice 30 min after ip administration at a dose range 3.3-66 uM/kg. The format is functional. The note with it: 0.5 h. In a few lines:
as §4

Data set [23] has as its system Mus musculus. Kind of data set: Pentylenetetrazole-induced seizures in Swiss mice after 45 min pretreatment at a dose range 10-100 uM/kg. The format is functional. The method, boiled down: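 Male Swiss mice (20-26 g), compound ip in 50% DMSO/50% saline 45 min before sc pentylenetetrazole at CD97 (85 mg/kg), then observed 30 min. Protection is absence of clonic spasms lasting at least 5 s. Typically 4-5 doses, 8-10 mice per dose. ED50 with 95% confidence limits by Litchfield and Wilcoxon.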

The subject of data set [24] is Mus musculus. The experiment in a line: Anticonvulsant activity against tonic phase of the audiogenic seizures in DBA / 2 mice 30 min after ip administration at a dose range 10-133 uM/kg. The format is functional. The conditions noted are these: 0.5 h. The method, boiled down:
as §1

Data set [25] has as its system Mus musculus. The experiment in a line: Anticonvulsant activity against clonic phase of the audiogenic seizures in DBA / 2 mice 30 min after ip administration at a dose range 10-133 uM/kg. The format is functional. The note with it: 0.5 h. The method, boiled down:
as §1

What is called ED50 is the dose that gives a 50% effect, or the effect in half of the subjects. By TD50 is commonly meant the dose at which the toxic effect under study appears in half of the subjects. A higher TD50 goes with harm only at a large dose. Consider `COc1cc2c(cc1OC)C(c1cccc(N)c1)=NNC(=O)C2`, for which the ED50 was 21 µmol/kg in the data set filed under Mus musculus [1]; 30.9 µmol/kg with Mus musculus [2]; 18.3 µmol/kg and 5.69 mg/kg in the data set with Mus musculus [3]; 29.2 µmol/kg in the data set listed under Mus musculus [4]; 17.5 µmol/kg in the data set listed under Mus musculus [5]; 19.3 µmol/kg and 6 mg/kg in the data set on Mus musculus [7]. Besides, the values for the median effective dose (ED50) with Mus musculus [8] and in the data set filed under Mus musculus [11] were 27.8 µmol/kg and 18.2 µmol/kg, respectively. This compound gave a Rm in data set [6] of -0.525. In data set [9], the therapeutic index (TD50/ED50) was determined as 2.7. Besides, the TD50 at 0.5 h in [10] is 51.5 µmol/kg.

Consider `COc1cc2c(cc1OC)C(c1ccc(N)cc1)=NNC(=O)C2`, for which the ED50 in the data set listed under Mus musculus [1] is 14.1 µmol/kg; in the data set on Mus musculus [12], 22.6 µmol/kg; in the data set on Mus musculus [13] it was 25 µmol/kg; with Mus musculus [14] it was 15 µmol/kg and 4.66 mg/kg; in the data set filed under Mus musculus [4], 12 µmol/kg; in the data set filed under Mus musculus [5] it was 10.2 µmol/kg. In addition, the ED50 in the data set with Mus musculus [15] is 65.2 µmol/kg; with Mus musculus [16], 12.6 µmol/kg and 3.92 mg/kg; in the data set on Mus musculus [17], 58.2 µmol/kg; in the data set on Mus musculus [18], 32.1 µmol/kg; in the data set on Mus musculus [19] it was 15.9 µmol/kg; in the data set filed under Mus musculus [11], 12 µmol/kg. Further, the Rm in data set [6] was -0.602. Further, the therapeutic index (TD50/ED50) in [9] is 3.8. The compound further showed a TD50 at 0.5 h in data set [10] of 56.8 µmol/kg.

For `CC1=NN=C(c2ccc(N)cc2)c2cc3c(cc2C1)OCO3` [GYKI-52466], the median effective dose (ED50) in the data set listed under Mus musculus [1] is 37.8 µmol/kg; with Mus musculus [13], 40.5 µmol/kg; in the data set filed under Mus musculus [4], 39.5 µmol/kg; in the data set filed under Mus musculus [5], 29.7 µmol/kg; with Mus musculus [20], 25.3 µmol/kg and 7.41 mg/kg; in the data set on Mus musculus [15] it was 134 µmol/kg. Besides, the ED50 was 35.7 µmol/kg in the data set with Mus musculus [21]; 35.8 µmol/kg and 10.5 mg/kg with Mus musculus [22]; 68.3 µmol/kg with Mus musculus [23]; 100 µmol/kg in the data set with Mus musculus [17]; 57.5 µmol/kg in the data set with Mus musculus [18]; 26.7 µmol/kg in the data set filed under Mus musculus [11]. Further, the Rm in [6] is reported as -0.298. The same compound gave a TD50 at 0.5 h in data set [10] of 76.1 µmol/kg.

In the case of `COc1cc2c(cc1OC)C(c1ccc(Br)cc1)=NNC(=O)C2`, the ED50 was greater than 150 µmol/kg in the data set with Mus musculus [12]; 82.5 µmol/kg and 30.7 mg/kg in the data set with Mus musculus [24]; 110 µmol/kg and 41.2 mg/kg with Mus musculus [25]; 123 µmol/kg in the data set with Mus musculus [19]. In data set [6], this compound returned a Rm of 0.052. Besides, in [9], the therapeutic index (TD50/ED50) came out at 2. The same compound yielded a TD50 at 0.5 h in data set [10] of 226 µmol/kg.
